{"data": "Assay results pooled from the literature", "target": "cGMP-dependent protein kinase 1 (PRKG1, Homo sapiens, UniProt Q13976)", "One construct used (Q13976 1-671)": "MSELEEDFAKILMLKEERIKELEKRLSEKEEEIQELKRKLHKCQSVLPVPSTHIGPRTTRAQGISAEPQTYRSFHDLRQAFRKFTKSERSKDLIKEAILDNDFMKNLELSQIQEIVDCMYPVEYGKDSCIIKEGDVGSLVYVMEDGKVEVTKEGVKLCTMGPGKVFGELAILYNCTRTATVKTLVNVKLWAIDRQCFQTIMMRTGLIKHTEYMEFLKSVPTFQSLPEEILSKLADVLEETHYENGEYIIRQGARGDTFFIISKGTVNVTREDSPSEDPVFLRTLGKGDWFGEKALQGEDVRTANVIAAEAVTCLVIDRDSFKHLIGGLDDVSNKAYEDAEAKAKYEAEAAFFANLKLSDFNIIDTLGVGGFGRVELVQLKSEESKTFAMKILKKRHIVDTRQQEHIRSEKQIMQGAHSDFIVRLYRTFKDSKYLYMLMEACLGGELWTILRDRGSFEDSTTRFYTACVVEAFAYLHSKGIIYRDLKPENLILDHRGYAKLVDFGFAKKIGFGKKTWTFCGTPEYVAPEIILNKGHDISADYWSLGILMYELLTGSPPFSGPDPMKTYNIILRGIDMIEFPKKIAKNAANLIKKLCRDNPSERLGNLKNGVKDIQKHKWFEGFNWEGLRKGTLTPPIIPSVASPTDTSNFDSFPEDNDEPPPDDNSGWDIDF"}
{"SMILES": "CCN1CCN(Cc2ccc(C(=O)Nc3ccc(C)c(Oc4ccc5c(c4)CC(=O)N5)c3)cc2C(F)(F)F)CC1", "observed": "binding", "technique": "competition with immobilised ligand", "tested at": "1 µM", "remaining binding [%]": 100}
{"SMILES": "O=C(c1ccc(Nc2ncc(Cl)c(-c3cc4ccccc4s3)n2)cc1)N1CCC(N2CCCC2)CC1", "observed": "binding", "technique": "competition with immobilised ligand", "tested at": "1 µM", "remaining binding [%]": 100}
{"SMILES": "COc1cc(-c2cn(C3CCc4c(F)cccc4N(CC(F)(F)F)C3=O)nn2)ccc1-n1cnc(C)c1 (stereo not drawn)", "observed": "cell-free assay", "technique": "competition with immobilised ligand", "tested at": "1 µM", "remaining binding [%]": 100}
{"SMILES": "COc1ncc2cc3ccccc3nc2c1C#N", "observed": "cell-free assay", "technique": "competition with immobilised ligand", "tested at": "5 µM", "remaining binding [%]": 100}
{"SMILES": "Cc1c(C(=O)O)cc(-c2ccc(C3CCNCC3)cc2)c2ccc(-c3ccc(C(F)(F)F)cc3)cc12", "observed": "binding", "technique": "competition with immobilised ligand", "tested at": "1 µM", "remaining binding [%]": 97}
{"SMILES": "Nc1ncc2c(n1)-c1c([nH]c3ccc(C#CC4CC4)cc13)CCCC2", "observed": "binding", "technique": "competition with immobilised ligand", "tested at": "1 µM", "remaining binding [%]": 86}
{"SMILES": "CN(C)c1nccc(-c2cnn3ncccc23)n1", "observed": "binding", "tested at": "1 µM", "remaining binding [%]": 100}
{"SMILES": "FC(F)(F)c1ccc2c(c1)nc(-c1cccnc1)n2C1CC1", "observed": "cell-free assay", "technique": "competition with immobilised ligand", "tested at": "1 µM", "remaining binding [%]": 87}
{"SMILES": "C[C@H]1CCN(c2nccc(-c3cnn4ncccc34)n2)C1", "observed": "binding", "tested at": "1 µM", "remaining binding [%]": 98}
{"SMILES": "CS(=O)(=O)NCC[C@H](NC(=O)c1cncc2c1cnn2-c1ccc(F)cc1)c1ccnc(S(C)(=O)=O)c1", "observed": "cell-free assay", "technique": "competition with immobilised ligand", "tested at": "1 µM", "remaining binding [%]": 96}
{"SMILES": "CN(CCCC(F)(F)F)c1nccc(-c2cnn3ncccc23)n1", "observed": "binding", "tested at": "1 µM", "remaining binding [%]": 100}
{"SMILES": "O=C(NCCCN1CCOCC1)c1ccc(Nc2nccc(-c3cc4ccccc4s3)n2)cc1", "observed": "binding", "technique": "competition with immobilised ligand", "tested at": "1 µM", "remaining binding [%]": 99}
{"SMILES": "c1cnn2ncc(-c3ccnc(N4CCC45COC5)n3)c2c1", "observed": "binding", "tested at": "1 µM", "remaining binding [%]": 89}
{"SMILES": "O=C(Nc1c[nH]nc1C(=O)NC1CCNCC1)c1cc(F)cc(F)c1", "observed": "binding", "technique": "competition with immobilised ligand", "tested at": "1 µM", "remaining binding [%]": 100}
{"SMILES": "Cc1c[nH]c2nccc(Oc3c(F)cc(Nc4cc(Cl)nc(N)n4)cc3F)c12", "observed": "cell-free assay", "technique": "competition with immobilised ligand", "tested at": "0.1 µM", "remaining binding [%]": 49}
{"SMILES": "Cc1cnn2ncc(-c3ccnc(N(C)C)n3)c2c1", "observed": "binding", "tested at": "1 µM", "remaining binding [%]": 99}
{"SMILES": "c1cncc(-c2cccc(Nc3nccc(NC4CCCCC4)n3)c2)c1", "observed": "binding", "technique": "competition with immobilised ligand", "tested at": "10 µM", "remaining binding [%]": 100}
{"SMILES": "Cc1cnc(Nc2ccc(C(=O)N3CCC(N4CCCC4)CC3)cc2)nc1-c1cc2ccccc2s1", "observed": "binding", "technique": "competition with immobilised ligand", "tested at": "1 µM", "remaining binding [%]": 100}
{"SMILES": "CNC(=O)[C@@H]1CC[C@@H](n2c(-c3ccc4cnccc4c3)nc3ccc(C(=O)NCc4cccc(C(N)=O)c4)cc32)C1", "observed": "binding", "technique": "competition with immobilised ligand", "tested at": "1 µM", "remaining binding [%]": 98}
{"SMILES": "N[C@H]1CCN(c2nccc(-c3cnn4ncccc34)n2)C1", "observed": "binding", "tested at": "1 µM", "remaining binding [%]": 89}
{"SMILES": "O=C(N[C@H]1CCCCC/C=C\\C2C[C@@]2(C(=O)O)NC(=O)[C@@H]2C[C@@H](Oc3ccncc3)CN2C1=O)OC1CCCC1 (stereo partly drawn)", "observed": "binding", "technique": "competition with immobilised ligand", "tested at": "1 µM", "remaining binding [%]": 100}
